The whole screen tested about 130,000 compounds, of which about 1,000 (0.77%) were called active. Inconclusive results (about 1%) are left out. This is one part of a sample in which actives are shown more often than they occur.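 The calls were made as follows: active = activation at 2 µM above a set limit, confirmed on inspection of the cell images; inconclusive = above the set limit but not confirmed on image inspection; inactive = the rest.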

The experiment can be described thus: activators of insulin promoter-driven GFP, primary screen, imaging, TRM-6 cells (human fetal islet line), eGFP reporter, cell count (AID 1296;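 as to activation: share of cells whose green reporter signal exceeds an intensity cutoff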). The conditions noted are these: at 2 µM; activation: stronger effect = higher value, plate-scaled: unstimulated 0, stimulated control 100; normalized cell count: measured here: cell count (toxicity). The method, boiled down: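 test system = TRM-6 insulin promoter–eGFP reporter cells | benchmarks = stimulated versus unstimulated wells as plate controls | read-out basis = percent cells above green-intensity threshold, converted to percent activation versus plate controls | detection = fixed-cell fluorescence microscopy, eGFP plus Hoechst | incubation = tamoxifen pre-incubation 15 h overnight, then compound exposure 48 h at 37 °C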
Take `OCCNCCOc1ccc(Cl)c(Cl)c1`: the activation was -3.85% (inactive) and the normalized cell count is 86.5%.
In the same order, the values of `Cc1nc2scc(-c3cccs3)c2c(=O)n1N` are -9.8% (inactive) and 105%.
Take `O=S(=O)(c1cccs1)N1CCc2ccccc2C1`: the activation was -90.9% (inactive) and the normalized cell count was 90.9%.
In the same order, the values of `CCOC(=O)c1c(NC(=O)CSc2nnc(C)c(=O)[nH]2)sc2c1CCC2` are 8.33% (inactive) and 125%.
In the same order, the values of `OC1CSc2nc3ccccc3n2C1` (centres undefined) are 0% (inactive) and 81.8%.
In the same order, the values of `CC(CC(=O)O)C(=O)c1ccc(Cl)c([N+](=O)[O-])c1` (centres undefined) are 6.67% (inactive) and 136%.
Take `COc1ccc(CC(=O)NCc2nnc(SCC(=O)Nc3ncc(C)s3)n2C)cc1`: the activation was -5.56% (inactive) and the normalized cell count turned out to be 192%.
Take `COC(=O)c1[nH]c2ccccc2c1NC(=O)CN1CCCc2ccccc21`: the activation is 209% (active) and the normalized cell count was 75.4%.
In the same order, the values of `CCN(CC(=O)NC(=O)NCc1ccccc1)Cc1nc2ccccc2c(=O)[nH]1` are 8.33% (inactive) and 68.7%.
In the same order, the values of `Cc1cc(=O)oc(C)c1C(=O)N1CCCCC1` are 5.26% (inactive) and 82.9%.
For `CC(=O)c1cc(-c2ccccc2)n(CCC(=O)NC2CCCCCC2)c1C`, the activation is 5.71% (inactive) and the normalized cell count was found to be 127%.
In the same order, the values of `Cc1cccc(C)c1OC(=O)CSc1nnc(-c2ccccc2)o1` are 487% (active) and 75.9%.
As to `Cc1ccc(OC(=O)c2cc3ccccc3o2)cc1`, the activation is 79.3% (active) and the normalized cell count came out at 174%.
In the same order, the values of `CCN(CC)C(=O)CSc1ncnc2c1cnn2-c1ccccc1` are 392% (inactive) and 43.6%.
Take `COc1ccc(CC(=O)NCc2nnc(SCC(=O)Nc3nccs3)n2C)cc1`: the activation was 330% (active) and the normalized cell count is 83.7%.
Take `Cn1cc(/C=C/c2nc3ccccc3c(=O)n2-c2cccc([N+](=O)[O-])c2)c2ccccc21`: the activation was -9.09% (inactive) and the normalized cell count is 111%.
For `Cc1ccc(C(C)(C)C)c(OCCCCN2CCCC2)c1`, the activation is -1.96% (inactive) and the normalized cell count was determined as 97.2%.
Turning to `Cc1noc(C)c1CCC(=O)O`, the activation was 5.56% (inactive) and the normalized cell count was determined as 134%.
In the same order, the values of `CCOc1ccc(N2C(=O)Nc3ccccc3C2(O)C(=O)NCc2ccco2)cc1` (centres undefined) are 0% (inactive) and 74.7%.
In the same order, the values of `Cn1nc(-c2ccccc2)c(-c2nc(-c3ccc(Cl)cc3)no2)c1Cl` are 471% (active) and 71.1%.
`Cc1nn(Cc2ccc(C(=O)N3N=C(C(F)F)CC3(O)C(F)F)cc2)c(C)c1[N+](=O)[O-]` (centres undefined): the activation is 4.44% (inactive) and the normalized cell count worked out at 126%.
`O=C(NCc1ccco1)c1nn2cccnc2c1Cl`: the activation was 0% (inactive) and the normalized cell count was 126%.
With `CCCc1nc2c([nH]1)C(c1cccnc1)C(C#N)=C(N)O2` (centres undefined), the activation was -6.67% (inactive) and the normalized cell count came out at 147%.
Take `COC(=O)CSc1nnc(-c2cccnc2)o1`: the activation is 5.13% (inactive) and the normalized cell count is 134%.
In the same order, the values of `Clc1ccc(-c2nnc(-c3ccccc3)nc2N2CCSCC2)cc1` are -5.41% (inactive) and 97.6%.
Turning to `Cc1ccc(C2CC2C(=O)NN)cc1` (centres undefined), the activation was 0% (inactive) and the normalized cell count was determined as 90.7%.
In the same order, the values of `CCC(C)NC(=O)c1nn(C)c(=O)c2ccccc12` (centres undefined) are -5.56% (inactive) and 169%.
Regarding `O=C(c1ccc(Cl)c([N+](=O)[O-])c1)N1CCN(c2ccccc2)CC1`, the activation was 4.35% (inactive) and the normalized cell count was 49.2%.
In the same order, the values of `O=C(COc1ccc2c(C(F)(F)F)cc(=O)oc2c1)Nc1ccc2c(c1)OCCO2` are 2.7% (inactive) and 112%.
In the same order, the values of `COc1ccc(C(=O)NC(=S)NNC(=O)CCc2ccccc2)cc1` are -3.57% (inactive) and 91.6%.
In the same order, the values of `O=C(CSc1nnc(-c2c[nH]c3ccccc23)o1)c1ccccc1` are 0% (inactive) and 133%.
Consider `Cc1c(C(=O)N2CCOCC2)[nH]c2ccc(OCc3ccccc3)cc12`, for which the activation is 104% (active) and the normalized cell count is 126%.
With `CCn1c(Cc2cccs2)nnc1SCC(=O)c1ccc(C)cc1`, the activation is 433% (active) and the normalized cell count is 93.9%.
In the same order, the values of `O=C(Cc1coc2ccc3ccccc3c12)NCc1cccs1` are -2.94% (inactive) and 153%.
In the same order, the values of `Cc1ccc(-c2noc(CSc3nnc(-c4ccccc4)n3C)n2)cc1` are -8.33% (inactive) and 65.9%.
As for `Cc1cccc(C(=O)Nc2ccc(C(=O)/C=C/c3cccs3)cc2)c1`, the activation was 9.3% (inactive) and the normalized cell count worked out at 81.7%.
For `CCn1c(SCC(=O)Nc2nccs2)nnc1-c1ccco1`, the activation was 0% (inactive) and the normalized cell count turned out to be 131%.
In the same order, the values of `O=C(CN(c1cccc(Cl)c1)S(=O)(=O)c1ccccc1)NN=C1CCCC1` are -5.88% (inactive) and 82.1%.
As to `CN(C)CCCCCN(C)Cc1cc2ccccc2o1`, the activation is 319% (active) and the normalized cell count amounted to 86.1%.
In the same order, the values of `O=C(CCCN1C(=O)/C(=C/c2ccco2)SC1=S)Nc1ccccc1` are 0% (inactive) and 158%.
In the same order, the values of `Cc1ccccc1OCCOc1ccc([N+](=O)[O-])cc1/C=N/n1cnnc1` are 107% (inactive) and 5.92%.
In the same order, the values of `CCCC(=O)C1CCN(Cc2ccccc2)CC1` are 0% (inactive) and 122%.
On to `CCN(CC)CCn1c(/N=C/c2cc(Br)ccc2O)nc2ccccc21`, for which the activation was 149% (inactive) and the normalized cell count came out at 133%.
In the same order, the values of `CCC1SC(CC)C(=O)N(CC(=O)NC2CCCCC2)C1=O` (centres undefined) are -8.33% (inactive) and 80.9%.
In the same order, the values of `CCCn1c(=S)[nH]c2ccc(C(F)(F)F)cc21` are 205% (active) and 78%.
In the same order, the values of `Cc1ccc(C(=O)N/C(=C/c2cccs2)C(=O)N2CCCCC2)cc1` are 0% (inactive) and 111%.
With `O=C(Nc1ccccc1)N1CCN(Cc2ccccc2)CC1`, the activation is 4.22% (inactive) and the normalized cell count was determined as 57.8%.
As to `O=C(c1ccccc1)c1ccc2nc(N3CCCCC3)c3nncn3c2c1`, the activation was 320% (active) and the normalized cell count was 70%.
As for `O=C(CN(c1ccccc1)S(=O)(=O)c1ccc(Cl)cc1)Nc1ccccc1C(=O)N1CCCC1`, the activation is 93.5% (active) and the normalized cell count is 74.8%.
As to `C=CCOc1c(Br)cc(/C=N\n2nnnc2N)cc1OC`, the activation was 0% (inactive) and the normalized cell count turned out to be 53.2%.
In the same order, the values of `COc1ccc(C(=O)CSc2n[nH]c(N)n2)cc1` are 7.41% (inactive) and 116%.
In the same order, the values of `CCC(=O)/C(=C(/O)c1ccccc1)c1nc2ccccc2[nH]1` are 0% (inactive) and 134%.
For the compound `O=Cc1cn(Cc2ccccc2)nc1-c1cccnc1`, the activation was 2.44% (inactive) and the normalized cell count turned out to be 212%.
In the same order, the values of `COc1ccc(C)cc1NC(=O)CSc1ccc(Cl)cc1` are -5.56% (inactive) and 93.7%.
In the same order, the values of `COC(=O)[C@H]1Cc2cnoc2C[C@]1(C)C(=O)O` are 0% (inactive) and 176%.
In the same order, the values of `Cc1ccc(-n2c(Cc3cccs3)nnc2SCC(=O)OC(C)C)cc1` are -7.69% (inactive) and 48%.
Take `CCCN1CC=C2C(C#N)=C(N)C(C#N)(C#N)C(c3cc(OC)ccc3OC)C2C1` (centres undefined): the activation was 178% (active) and the normalized cell count came out at 123%.

(Values after PubChem BioAssay AID1296 (Columbia University Molecular Screening Center, 2008).)
